Laboratory results published in ChEMBL document CHEMBL1287802, “Convergent synthesis of fluorescence-labeled probes of Annonaceous acetogenins and visualization of their cell distribution” (Bioorg Med Chem, 2010).
Activity calls are given as the source filed them. The rule behind the calls is not given here.

What was measured:
[1] = Growth inhibition of human HBC4 cells after 48 hrs by sulforhodamine B assay; type: functional; details: HBC4, 48 h
Outline: (§1)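 Tested in the JFCR39 panel of 39 human cancer cell lines. Cells were exposed to compound for 48 h, and growth was measured as the change in total cellular protein by sulforhodamine B colorimetry. GI50 (molar concentration for 50% growth inhibition) was calculated by a previously reported method. Fingerprints were plotted as log differences of each line's GI50 from the panel mean.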

[2] = Growth inhibition of human BSY1 cells after 48 hrs by sulforhodamine B assay; type: functional; details: BSY-1, 48 h; outline: as §1
[3] = Growth inhibition of human HBC5 cells after 48 hrs by sulforhodamine B assay; type: functional; details: HBC5, 48 h; outline: as §1
MCF7 = assay: Growth inhibition of human MCF7 cells after 48 hrs by sulforhodamine B assay; type: functional; details: MCF7, 48 h; outline: as §1
[4] = Growth inhibition of human MDA-MB-23 cells after 48 hrs by sulforhodamine B assay; type: functional; details: MDA-MB-23, 48 h, read-out: pGI50 (converted); outline: as §1
U-251 = assay: Growth inhibition of human U251 cells after 48 hrs by sulforhodamine B assay; type: functional; details: U-251, 48 h; outline: as §1
SF-268 = assay: Growth inhibition of human SF268 cells after 48 hrs by sulforhodamine B assay; type: functional; details: SF-268, 48 h; outline: as §1
SF-295 = assay: Growth inhibition of human SF295 cells after 48 hrs by sulforhodamine B assay; type: functional; details: SF-295, 48 h; outline: as §1
SF-539 = assay: Growth inhibition of human SF539 cells after 48 hrs by sulforhodamine B assay; type: functional; details: SF-539, 48 h; outline: as §1
SNB-75 = assay: Growth inhibition of human SNB75 cells after 48 hrs by sulforhodamine B assay; type: functional; details: SNB-75, 48 h; outline: as §1
SNB-78 = assay: Growth inhibition of human SNB78 cells after 48 hrs by sulforhodamine B assay; type: functional; details: SNB-78, 48 h; outline: as §1
HCC 2998 = assay: Growth inhibition of human HCC2998 cells after 48 hrs by sulforhodamine B assay; type: functional; details: HCC 2998, 48 h, read-out: pGI50 (converted); outline: as §1
KM12 = assay: Growth inhibition of human KM12 cells after 48 hrs by sulforhodamine B assay; type: functional; details: KM12, 48 h; outline: as §1
HT-29 = assay: Growth inhibition of human HT-29 cells after 48 hrs by sulforhodamine B assay; type: functional; details: HT-29, 48 h; outline: as §1
NCI-H23 = assay: Growth inhibition of human NCI-H23 cells after 48 hrs by sulforhodamine B assay; type: functional; details: NCI-H23, 48 h; outline: as §1
NCI-H226 = assay: Growth inhibition of human NCI-H226 cells after 48 hrs by sulforhodamine B assay; type: functional; details: NCI-H226, 48 h; outline: as §1
NCI-H522 = assay: Growth inhibition of human NCI-H522 cells after 48 hrs by sulforhodamine B assay; type: functional; details: NCI-H522, 48 h; outline: as §1
NCI-H460 = assay: Growth inhibition of human NCI-H460 cells after 48 hrs by sulforhodamine B assay; type: functional; details: NCI-H460, 48 h; outline: as §1
A549 = assay: Growth inhibition of human A549 cells after 48 hrs by sulforhodamine B assay; type: functional; details: A549, 48 h; outline: as §1
DMS-273 = assay: Growth inhibition of human DMS273 cells after 48 hrs by sulforhodamine B assay; type: functional; details: DMS-273, 48 h; outline: as §1
DMS-114 = assay: Growth inhibition of human DMS114 cells after 48 hrs by sulforhodamine B assay; type: functional; details: DMS-114, 48 h; outline: as §1
LOX IMVI = assay: Growth inhibition of human LOXIMVI cells after 48 hrs by sulforhodamine B assay; type: functional; outline: as §1
OVCAR-3 = assay: Growth inhibition of human OVCAR-3 cells after 48 hrs by sulforhodamine B assay; type: functional; details: OVCAR-3, 48 h; outline: as §1
OVCAR-4 = assay: Growth inhibition of human OVCAR4 cells after 48 hrs by sulforhodamine B assay; type: functional; details: OVCAR-4, 48 h; outline: as §1
OVCAR-5 = assay: Growth inhibition of human OVCAR5 cells after 48 hrs by sulforhodamine B assay; type: functional; details: OVCAR-5, 48 h; outline: as §1
OVCAR-8 = assay: Growth inhibition of human OVCAR8 cells after 48 hrs by sulforhodamine B assay; type: functional; details: OVCAR-8, 48 h; outline: as §1
SK-OV-3 = assay: Growth inhibition of human SKOV3 cells after 48 hrs by sulforhodamine B assay; type: functional; details: SK-OV-3, 48 h; outline: as §1
[5] = Growth inhibition of human RXF631L cells after 48 hrs by sulforhodamine B assay; type: functional; details: RXF 631, 48 h; outline: as §1
ACHN = assay: Growth inhibition of human ACHN cells after 48 hrs by sulforhodamine B assay; type: functional; outline: as §1
St-4 = assay: Growth inhibition of human St-4 cells after 48 hrs by sulforhodamine B assay; type: functional; details: St-4, 48 h; outline: as §1
[6] = Growth inhibition of human MKN1 cells after 48 hrs by sulforhodamine B assay; type: functional; details: MKN-1, 48 h; outline: as §1
MKN-7 = assay: Growth inhibition of human MKN7 cells after 48 hrs by sulforhodamine B assay; type: functional; details: MKN-7, 48 h; outline: as §1
MKN-28 = assay: Growth inhibition of human MKN28 cells after 48 hrs by sulforhodamine B assay; type: functional; details: MKN-28, 48 h; outline: as §1
MKN-45 = assay: Growth inhibition of human MKN45 cells after 48 hrs by sulforhodamine B assay; type: functional; details: MKN-45, 48 h; outline: as §1
MKN-74 = assay: Growth inhibition of human MKN74 cells after 48 hrs by sulforhodamine B assay; type: functional; details: MKN-74, 48 h; outline: as §1
DU-145 = assay: Growth inhibition of human DU145 cells after 48 hrs by sulforhodamine B assay; type: functional; details: DU-145, 48 h, read-out: pGI50 (converted); outline: as §1
PC-3 = assay: Growth inhibition of human PC3 cells after 48 hrs by sulforhodamine B assay; type: functional; details: PC-3, 48 h; outline: as §1
HCT-15 = assay: Growth inhibition of human HCT15 cells after 48 hrs by sulforhodamine B assay; type: functional; details: HCT-15, 48 h; outline: as §1
HCT-116 = assay: Growth inhibition of human HCT116 cells after 48 hrs by sulforhodamine B assay; type: functional; details: HCT-116, 48 h; outline: as §1
[7] = molecular target: ABC-type oligopeptide transporter ABCB9 (Homo sapiens) (UniProt Q9NP78); assay: Effect on human GFP-tagged TAPL-mediated cellular uptake expressed in CHO-K1 cells assessed as localization to endoplasmic reticulum at 10 uM after 5 hrs using ER-Tracker red staining by confocal laser scanning microscopic analysis; type: cell-based
Outline: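 CHO-K1 cells were cultured two days at 37 °C in Ham's F12 with 7% fetal calf serum. They were loaded with 10 µM dansyl probe in medium for 5 h, washed five times, then stained with ER-Tracker Red. Live confocal imaging used 405 nm excitation for dansyl and 559 nm for the tracker, with overlap of signals assessed. Samples were run in duplicate.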

[8] = Cytotoxicity against CHOK1 cells at 10 uM after 24 hrs; type: cell-based, Cricetulus griseus; details: chinese hamster, cho-k1, 24 h
Outline: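 CHO-K1 cells were grown two days at 37 °C in Ham's F12 with 7% fetal calf serum in glass-bottomed dishes. They were exposed to 10 µM probe for 5 h, washed, and imaged. Dishes were then incubated a further 24 h. Toxicity was judged by microscopic inspection for desquamated or suspended cells.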

[9] = molecular target: ABC-type oligopeptide transporter ABCB9 (Homo sapiens) (UniProt Q9NP78); assay: Effect on human GFP-tagged TAPL-mediated cellular uptake expressed in CHO-K1 cells assessed as localization to lysosome at 10 uM after 5 hrs by confocal laser scanning microscopic analysis

ABC-type oligopeptide transporter ABCB9 (Homo sapiens), sequence (Q9NP78 whole entry): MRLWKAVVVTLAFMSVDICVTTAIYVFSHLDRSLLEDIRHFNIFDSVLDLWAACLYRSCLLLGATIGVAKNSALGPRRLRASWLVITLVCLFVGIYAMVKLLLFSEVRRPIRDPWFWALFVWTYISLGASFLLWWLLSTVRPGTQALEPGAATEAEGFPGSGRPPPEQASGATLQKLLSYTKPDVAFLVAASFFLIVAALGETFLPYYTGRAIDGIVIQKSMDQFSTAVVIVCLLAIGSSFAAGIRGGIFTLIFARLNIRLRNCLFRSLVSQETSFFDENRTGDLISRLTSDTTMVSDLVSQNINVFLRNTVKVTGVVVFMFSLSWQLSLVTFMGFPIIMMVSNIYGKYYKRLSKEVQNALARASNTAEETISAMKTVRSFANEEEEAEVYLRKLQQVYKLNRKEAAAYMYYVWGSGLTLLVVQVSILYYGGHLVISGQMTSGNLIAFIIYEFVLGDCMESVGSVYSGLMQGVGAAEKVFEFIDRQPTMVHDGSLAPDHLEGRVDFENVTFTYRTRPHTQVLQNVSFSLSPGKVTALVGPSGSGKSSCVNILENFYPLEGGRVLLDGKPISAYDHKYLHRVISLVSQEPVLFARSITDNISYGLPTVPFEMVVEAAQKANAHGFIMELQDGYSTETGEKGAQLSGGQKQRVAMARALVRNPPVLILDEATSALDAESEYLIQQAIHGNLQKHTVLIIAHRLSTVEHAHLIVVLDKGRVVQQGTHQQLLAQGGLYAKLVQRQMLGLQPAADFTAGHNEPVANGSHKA

Compound: C[C@H]1C=C(CCCCCCCCCCCC[C@@H](O)[C@H]2CC[C@H]([C@H](O)CCCCCCCCCNc3ccc([N+](=O)[O-])c4nonc34)O2)C(=O)O1
- GI50 [1]: 64.6 µM
- GI50 [2]: 33.1 µM
- GI50 [3]: 21.9 µM
- GI50 (MCF7): 16.2 µM
- GI50 [4]: > 100 µM
- GI50 (U-251): 75.9 µM
- GI50 (SF-268): 89.1 µM
- GI50 (SF-295): 7.24 µM
- GI50 (SF-539): 33.9 µM
- GI50 (SNB-75): 51.3 µM
- GI50 (SNB-78): 97.7 µM
- GI50 (HCC 2998): > 100 µM
- GI50 (KM12): 36.3 µM
- GI50 (HT-29): 69.2 µM
- GI50 (NCI-H23): 18.6 µM
- GI50 (NCI-H226): 22.9 µM
- GI50 (NCI-H522): 8.13 µM
- GI50 (NCI-H460): 51.3 µM
- GI50 (A549): 26.3 µM
- GI50 (DMS-273): 19.1 µM
- GI50 (DMS-114): 0.01 µM
- GI50 (LOX IMVI): 10.7 µM
- GI50 (OVCAR-3): 38.9 µM
- GI50 (OVCAR-4): 60.3 µM
- GI50 (OVCAR-5): 38.9 µM
- GI50 (OVCAR-8): 69.2 µM
- GI50 (SK-OV-3): 81.3 µM
- GI50 [5]: 67.6 µM
- GI50 (ACHN): 33.9 µM
- GI50 (St-4): 33.1 µM
- GI50 [6]: 21.4 µM
- GI50 (MKN-7): 0.0525 µM
- GI50 (MKN-28): 0.01 µM
- GI50 (MKN-45): 43.7 µM
- GI50 (MKN-74): 0.191 µM
- GI50 (DU-145): > 100 µM
- GI50 (PC-3): 29.5 µM
- GI50 (HCT-15): 72.4 µM
- GI50 (HCT-116): 15.8 µM

Compound: C[C@H]1C=C(CCCCCCCCCCCC[C@@H](O)[C@H]2CC[C@H]([C@H](O)CCCCCCCCCNS(=O)(=O)c3cccc4c(N(C)C)cccc34)O2)C(=O)O1
- Activity [7]: Active
- Activity [8]: Non-toxic
- GI50 [1]: > 100 µM
- GI50 [2]: > 100 µM
- GI50 [3]: > 100 µM
- GI50 (MCF7): 6.03 µM
- GI50 [4]: > 100 µM
- GI50 (U-251): > 100 µM
- GI50 (SF-268): > 100 µM
- GI50 (SF-295): 0.513 µM
- GI50 (SF-539): > 100 µM
- GI50 (SNB-75): > 100 µM
- GI50 (SNB-78): > 100 µM
- GI50 (HCC 2998): > 100 µM
- GI50 (KM12): > 100 µM
- GI50 (HT-29): > 100 µM
- GI50 (NCI-H23): 3.47 µM
- GI50 (NCI-H226): 29.5 µM
- GI50 (NCI-H522): 4.9 µM
- GI50 (NCI-H460): > 100 µM
- GI50 (A549): > 100 µM
- GI50 (DMS-273): > 100 µM
- GI50 (DMS-114): 0.0234 µM
- GI50 (LOX IMVI): > 100 µM
- GI50 (OVCAR-3): > 100 µM
- GI50 (OVCAR-4): > 100 µM
- GI50 (OVCAR-5): > 100 µM
- GI50 (OVCAR-8): > 100 µM
- GI50 (SK-OV-3): > 100 µM
- GI50 [5]: > 100 µM
- GI50 (ACHN): > 100 µM
- GI50 (St-4): > 100 µM
- GI50 [6]: > 100 µM
- GI50 (MKN-7): 0.0398 µM
- GI50 (MKN-28): 0.0692 µM
- GI50 (MKN-45): > 100 µM
- GI50 (MKN-74): 1.55 µM
- GI50 (DU-145): > 100 µM
- GI50 (PC-3): 81.3 µM
- GI50 (HCT-15): > 100 µM
- GI50 (HCT-116): 8.91 µM
- Activity [9]: inactive
